TDP2 absorb = blocks human TDP2 phosphodiesterase activity; AID 720702; hit rate 0.34% among 370,000; inhibition, % at 12.8 µM; recombinant TDP2, T5PNP hydrolysis, p-nitrophenol absorbance 415 nm;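 active = inhibition above the mean of all tested compounds plus 3 SD, set per campaign, cut at about 25% in these data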;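 also: 0% = DMSO with enzyme and 100% = buffer with substrate but no TDP2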
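Test system: human TDP2 enzyme; Input: 120 nM TDP2 per well; Buffer or medium: Mg2+-containing Tris-HCl buffer, pH 7.5; Reagent: 5 mM T5PNP; Dosing: 12.8 µM single point, 1% DMSO; Incubation: reaction 2 h, 37 °C; Detection: p-Nitrophenol epi absorbance; Read-out: % inhibition relative to enzyme-containing and enzyme-free wells; Replicates: single well per compound.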
UHRF1 MBD2 ctr = UHRF1 methyl-DNA binding inhibition; hit rate 0.75% among 370,000; UHRF1 binding to methylated oligo, TR-FRET; inhibition, % at 4.4 µM; Q96T88; AID 687016; in the data active = inhibition above about 21%;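 also: UHRF1 SRA domain binding a hemimethylated CpG hairpin DNA probe; 0% = median of test compound wells and 100% = reference inhibitor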
LEDGF integ inh = blocks HIV-1 LEDGF/p75-dependent DNA integration. TR-FRET IN-LEDGF/p75 DNA integration, Eu/Cy5. inhibition, % at 3.7 µM. hit rate 0.64% among 370,000. AID 743269;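 active = inhibition above the screen-wide mean plus 3 SD, cut at about 13% in these data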;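 also: signal is the Cy5 over europium emission ratio at 671 and 618 nm; 0% = plate median of compound wells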
MBD2 inh = MBD2-methylated oligo binding inhibition; TR-FRET, MBD2 binding to methylated oligonucleotide; inhibition, % at 4.4 µM; hit rate 0.31% among 370,000; in the data active = inhibition above about 13%
An asterisk follows results filed as active; ! = a repeat was not active. Shown are actives, neighbours in structure and some others; about 1.6% of the full set was active somewhere.

SMILES | TDP2 absorb | UHRF1 MBD2 ctr | LEDGF integ inh | MBD2 inh
Cc1ccc(C(C)C)cc1S(=O)(=O)Nc1ccncc1 | 6 | 28* | -1 | -5
COc1ccc(C2=NNC(=O)CC2)cc1 | 4 | 23* | 2 | 0
O=C(c1ccc(=O)oc1)N1CCCc2ccccc21 | 6 | 17 | 22* | 4
C=C[C@H]1CN2CC[C@H]1C[C@@H]2[C@@H](O)c1ccnc2ccc(OC)cc12 | 2 | 42*! | 0 | 4
COc1ccc2cc3c(nc2c1)OCC3 | -1 | 21* | 3 | -3
CC(C)(C)OC(=O)NCc1ccccc1/C=C/S(=O)(=O)NCCc1ccccc1 | 7 | 1 | -3 | 3
S=C(Nc1ccccc1I)OC1CCC12CCC(c1ccccc1)CC2 (configuration not stated) | -10 | 3 | 0 | -2
O=C(COC(=O)c1ccccc1F)Nc1cccnc1Cl | 0 | 25* | 1 | -4
Cc1ccc2nc(-c3ccc(F)cc3)c(CC3CCCCC3)n2c1 | -5 | 21* | -2 | 13
O=C(Nc1cccc(OCC(=O)N2CCOCC2)c1)c1cccc([N+](=O)[O-])c1 | 8 | 34* | 1 | -3
C[C@@H]1CN([C@@H](C)CO)S(=O)(=O)c2ccc(Br)cc2O[C@H]1CN(C)C(=O)C1CCC1 | 9 | 0 | -2 | 0
COc1ccc(C(C(=O)N(C)C2CCCC2)N(Cc2ccc(F)cc2)C(=O)c2cc(C)on2)cc1OC (configuration not stated) | 8 | 0 | 4 | -5
CC(C)CN1CCN(Cc2cn(C)c3ccccc23)CC1CCO (configuration not stated) | -13 | 26* | -1 | 0
Oc1ccc(/C=N\Nc2cc(N3CCOCC3)nc(N3CCOCC3)n2)c(O)c1 | -10 | -3 | 3 | -9
COC(=O)C1CN(Cc2ccc(F)cc2)CCS(=O)(=O)N1Cc1ccccc1 (configuration not stated) | -11 | 2 | 7 | 0
COc1cc(NC(=O)c2ccco2)c(OC)cc1NC(=O)CCC(=O)Nc1cc(C)ccc1C | -15 | 7 | -2 | 3
S=C(NCc1ccccc1)NC1CCSc2ccccc21 (configuration not stated) | -2 | 24* | 7 | 7
Cc1cc(N2CCN(C(c3ccnc4ccccc34)c3nnnn3-c3c(C)cccc3C)CC2)c2ccccc2n1 (configuration not stated) | 6 | 24* | 0 | 3
CC1C(c2ccccc2)C(C#N)(C#N)C2(C#N)C(=O)NC1(N)C2C (configuration not stated) | 7 | 23* | -2 | 6
COc1ccc(Cl)cc1Nc1nc(NCCO)nc(N2CCCCC2)n1 | -9 | -7 | -1 | -4
COC(=O)C1CN(C2CC2)CCS(=O)(=O)N1Cc1cn(Cc2ccc(C)cc2)nn1 (configuration not stated) | -10 | 11 | 2 | 0
COC(=O)C1C(O)=C(C=Nc2ccccc2)C(=O)CC1(C)C (configuration not stated) | 2 | -2 | 1 | 1
O=C(CCS(=O)(=O)c1ccc(F)cc1)Nc1nc(-c2ccccn2)cs1 | -1 | 21* | -1 | 5
CCN1CCN(c2nc3ccccc3nc2C(C#N)S(=O)(=O)c2ccc(C)cc2)CC1 (configuration not stated) | 3 | 2 | 1 | -4
CC(=O)NC1=NC(=O)/C(=C/c2cc(C)n(-c3ccc(NC(C)=O)cc3)c2C)S1 | -8 | -7 | -6 | -6
SMILES | TDP2 absorb | UHRF1 MBD2 ctr | LEDGF integ inh | MBD2 inh
O=c1cc(OCc2ccccc2)cc[nH]1 | 0 | -2 | 24* | 0
O=C(c1ccccc1)N1CC[C@H]2[C@H](CCCN2Cc2cc(F)cc(F)c2)C1 | -3 | -3 | 6 | 3
O=S1(=O)c2c(NCc3ccco3)cccc2Oc2ccccc2CN1Cc1cn(Cc2ccc(F)cc2)nn1 | -10 | 2 | -2 | -6
CC(=O)Nc1cc(Cl)c(N=Cc2ccc(O)cc2O)cc1Cl | -3 | 1 | 24* | -8
COc1ccc(-n2c(SCC(=O)Nc3ccccc3-c3ccccc3)nnc2-c2ccco2)cc1 | -6 | 2 | 1 | 2
O=C1CCCC/C1=C/Nc1cccc(C(F)(F)F)c1 | 3 | 24* | 2 | 7
C=CCNCc1ccc(OC)cc1OC | 7 | 0 | -5 | 4
O=C(/C=C/c1ccco1)Nc1cc(Cl)ccc1C(=O)O | 3 | 9 | 8 | 1
CCC(Sc1nc2cc(OC)c(OC)cc2c(=O)n1Cc1ccc(OC)cc1)C(=O)NCCOC (configuration not stated) | 11 | 23* | 4 | -2
CC(=O)Nc1sc2c(c1-c1nc3ccccc3s1)CCN(C(C)=O)C2 | 4 | -18 | 3 | -5
CC1=CC(c2ccccc2)=NS(=O)(=O)N1 | 3 | -2 | -1 | 3
Cc1ccc(N2C(=O)/C(=C\c3ccco3)SC2=S)cc1 | -15 | 4 | 6 | -4
C=CCO[C@H]1CN(C(=O)OC)[C@@H](c2ccccc2Br)C[C@H]1OCC=C | -5 | 0 | 3 | 0
C#CCNC(=O)C[C@H]1C[C@@]2(C(=O)OC)C(=C[C@H](C3CCCC3)O[C@@H]2C)N(CCC2=CCCCC2)C1=O | 0 | 4 | -4 | 2
C=CCNC(=S)Nc1nc2c(cc1C(=O)OCC)COC(C)(C)C2 | 8 | -1 | 0 | -2
CC(=O)Nc1ccc(S(=O)(=O)NCCSc2ccccn2)cc1 | 10 | 21* | 0 | 5
CCC[C@H]1[C@@H](NC(=O)c2cccc(C(F)(F)F)c2)CC[C@@]23CCCN2C(=O)CCC[C@@H]13 | 4 | 1 | 1 | 3
CN(C)C1=NC[C@H](Cc2ccccc2)N1CCCC1CCCC1 | -9 | 23* | 3 | 12
COc1ccc(OC)c(NC(=O)CN2c3cccc4cccc(c34)S2(=O)=O)c1 | 7 | 1 | 2 | -5
COc1ccc2cc3[n+](cc2c1O)CCc1cc2c(cc1-3)OCO2 | 24 | 7 | 27* | -1
Cc1cc(N2CCNC[C@H]2C)ccc1N1CCS(=O)(=O)CC1 | 2 | 4 | 0 | 1
CC(C)NCC(O)c1ccc(O)c(O)c1 (configuration not stated) | 7 | -2 | -9 | -4
CCOc1ccc2ccccc2c1CNCCc1ccc(S(N)(=O)=O)cc1 | 8 | 45* | 4 | -4
Cc1ccc(NC(=O)c2sc3nc[nH]c(=O)c3c2C)c(C)c1 | 8 | 23* | -1 | 7
CCN(c1ccccc1)S(=O)(=O)c1cc(C(=O)OCC(=O)c2c(N)n(C)c(=O)n(C)c2=O)ccc1C | -5 | 32* | 1 | 12
